Experimental findings from ChEMBL document CHEMBL1149303 (J Med Chem, 2004) are described below.

The IC50 is the concentration at which inhibition is half-maximal. The low end stands for higher potency, the high end for lower potency. Usually pKa stands for the negative logarithm of the acid dissociation constant. Low values mean a stronger acid or weaker base, high ones a weaker acid or stronger base. Broadly, the inhibition in vivo is how much of the control response was suppressed.

For data set [1], the target named is T1, Prostaglandin G/H synthase 2 (Homo sapiens, UniProt P35354).
T1 sequence (P35354 whole entry): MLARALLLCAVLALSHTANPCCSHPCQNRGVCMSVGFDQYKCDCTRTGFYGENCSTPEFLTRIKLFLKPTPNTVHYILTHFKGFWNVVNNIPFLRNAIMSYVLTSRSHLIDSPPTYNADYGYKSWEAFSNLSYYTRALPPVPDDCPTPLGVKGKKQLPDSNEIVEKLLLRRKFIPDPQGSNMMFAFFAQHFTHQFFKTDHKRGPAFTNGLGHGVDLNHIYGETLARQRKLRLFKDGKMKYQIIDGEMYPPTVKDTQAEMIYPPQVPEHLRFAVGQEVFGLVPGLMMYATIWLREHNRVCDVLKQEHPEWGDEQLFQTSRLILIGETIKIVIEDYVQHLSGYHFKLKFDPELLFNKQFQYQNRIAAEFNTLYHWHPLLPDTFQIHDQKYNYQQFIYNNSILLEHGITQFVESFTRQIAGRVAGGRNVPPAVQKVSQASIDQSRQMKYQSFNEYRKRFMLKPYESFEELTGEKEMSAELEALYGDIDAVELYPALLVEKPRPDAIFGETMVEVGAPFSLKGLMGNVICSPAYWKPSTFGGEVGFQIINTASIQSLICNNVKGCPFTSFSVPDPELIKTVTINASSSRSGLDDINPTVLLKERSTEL
The class given is tissue-based, Blood.

The nature of data set [2]: Dissociation constant, pKa by sulfonamide/sulfonamidate equilibrium. The class given is physicochemical. An outline of the steps:
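pKa was determined by UV spectrophotometry, to assign each compound's ionic state at pH 7.4.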

The target of data set [3] is Prostaglandin G/H synthase 1 (Homo sapiens, UniProt P23219).
Prostaglandin G/H synthase 1, sequence (P23219 whole entry): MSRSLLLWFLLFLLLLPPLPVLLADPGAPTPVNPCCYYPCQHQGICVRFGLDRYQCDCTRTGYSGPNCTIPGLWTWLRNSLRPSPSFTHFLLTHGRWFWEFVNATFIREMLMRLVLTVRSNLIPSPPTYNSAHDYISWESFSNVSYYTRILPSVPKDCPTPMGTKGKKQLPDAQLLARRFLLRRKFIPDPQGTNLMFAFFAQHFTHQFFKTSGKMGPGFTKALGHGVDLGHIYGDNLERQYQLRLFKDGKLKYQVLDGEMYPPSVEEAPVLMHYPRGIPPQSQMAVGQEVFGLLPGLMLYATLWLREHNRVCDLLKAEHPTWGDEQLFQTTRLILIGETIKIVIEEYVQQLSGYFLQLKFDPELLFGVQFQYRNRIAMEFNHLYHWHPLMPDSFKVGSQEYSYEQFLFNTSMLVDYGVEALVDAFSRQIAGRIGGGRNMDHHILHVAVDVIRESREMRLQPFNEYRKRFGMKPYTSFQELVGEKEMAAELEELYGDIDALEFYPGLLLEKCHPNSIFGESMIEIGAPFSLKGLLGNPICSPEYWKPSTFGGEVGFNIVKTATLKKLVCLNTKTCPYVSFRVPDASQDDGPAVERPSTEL
The species entered for a further data set is Homo sapiens. Briefly: Selectivity ratio of IC50 for human COX1 to IC50 for human COX2. The gist of the method: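 Human whole blood, each compound tested in triplicate at 0.01–100 µmol/L final, vehicle DMSO. COX-1: blood preincubated 15 min at 37 °C, stimulated with calcium ionophore A-23,187 for 15 min, serum TXB2 by EIA. COX-2: heparinized blood preincubated 15 min, then LPS (100 µg/mL final, E. coli B4) for 24 h at 37 °C, plasma PGE2 by EIA. Ratio taken as IC50 COX-1/IC50 COX-2.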

A short description of data set [4]: Dissociation constant, pKa by pyridinium/pyridine equilibrium. The class given is physicochemical. An outline of the steps:
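Ionisation constant measured by UV spectrophotometry.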

Data set [5] relates to Rattus norvegicus. Briefly: Lethality in Wistar rat at 30 mg/kg, ip in carrageenan-induced paw oedema model. The class given is functional, organism-based. Also noted: dose 30 mg/kg. An outline of the steps:
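Wistar rats (250 g) were dosed ip from a 10 mg/mL DMSO solution, 1 h before 0.1 mL of 1% λ-carrageenan in the right hind paw. Deaths were noted over the following 3 h paw-oedema period in groups of six rats.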
A general note: The carrageenan paw model is a standard test of acute inflammation.

For data set [6], the system named is Rattus norvegicus. As to the kind of experiment: Antiinflammatory activity against carrageenan-induced oedema in Wistar rat paw at 3 mg/kg, ip after 3 hrs relative to control. The class given is functional. The conditions noted are these: route intraperitoneal. The gist of the method:
(§1)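 Wistar rats (250 g) got the drug ip from a 10 mg/mL DMSO solution. 1 h later, 0.1 mL of 1% λ-carrageenan was injected into the plantar region of the right paw. After 3 h the rats were euthanized with nembutal (100 mg/kg), and paws were cut at the ankle and weighed. Swelling inhibition is given as % vs the control group (6 rats/group, mean ± SEM).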

Data set [7] has as its system Rattus norvegicus. As to the kind of experiment: Antiinflammatory activity against carrageenan-induced oedema in Wistar rat paw at 10 mg/kg, ip after 3 hrs relative to control. The conditions noted are these: route intraperitoneal. The class given is functional. An outline of the steps: as §1
For data set [8], the system named is Rattus norvegicus. As to the kind of experiment: Antiinflammatory activity against carrageenan-induced oedema in Wistar rat paw at 30 mg/kg, ip after 3 hrs relative to control. The conditions noted are these: route intraperitoneal. The class given is functional. An outline of the steps:
as §1

Structures are written as SMILES. The source made the active and inactive calls. The rule behind the calls is not given here.

For the compound `O=S(=O)(Nc1ccncc1Sc1ccccc1)C(F)(F)F`, the IC50 in data set [1] worked out at 530 nM; in [3] it was 410 nM. In addition, the pKa in data set [2] was below 1; in data set [4] it was 6.54. For the same compound, in the data set listed under Homo sapiens, the Ratio IC50 turned out to be 0.78.
`CS(=O)(=O)Nc1ccncc1Oc1ccc(Br)cc1`: the IC50 in data set [1] stood at 7600 nM; in [3], 1410 nM. The pKa in data set [2] was below 4; in [4], 7.86. In addition, the Ratio IC50 in the data set filed under Homo sapiens is 0.18.
For the compound `O=S(=O)(Nc1ccncc1Oc1ccc(Cl)cc1)C(F)(F)F`, the values for the IC50 in data set [1] and in [3] were 1530 nM and 360 nM, respectively. Further, the pKa is below 1 in [2] and 6.71 in [4]. Further, in the data set filed under Homo sapiens, the Ratio IC50 stood at 0.24.
For `O=S(=O)(Nc1ccncc1Oc1ccc(Cl)cc1Cl)C(F)(F)F`, the IC50 in [1] is 2550 nM; in data set [3], 1370 nM. Further, in the data set listed under Homo sapiens, the Ratio IC50 turned out to be 0.54.
On the same counts, the results for `O=S(=O)(Nc1ccncc1Oc1ccccc1Cl)C(F)(F)F` are 150 nM, 270 nM and 1.74.
Regarding `CS(=O)(=O)Nc1ccncc1Oc1ccc(Cl)cc1`, the values for the IC50 in data set [1] and in data set [3] were 1870 nM and 1450 nM, respectively. Besides, the pKa is below 4 in [2] and 7.97 in [4]. Moreover, in the data set on Rattus norvegicus [5], the outcome was Active. This compound also had an inhibition in vivo at 3 mg/kg with Rattus norvegicus [6] of 28.7%. The Ratio IC50 in the data set filed under Homo sapiens was found to be 0.77. Moreover, the inhibition in vivo at 10 mg/kg in the data set with Rattus norvegicus [7] amounted to 35.1%.
Regarding `CN(c1ccccc1)c1cnccc1NS(=O)(=O)C(F)(F)F`, the IC50 in data set [1] came out at 47600 nM; in data set [3], 4630 nM. In addition, the Ratio IC50 in the data set listed under Homo sapiens turned out to be 0.097.
Consider `CS(=O)(=O)Nc1ccncc1S(=O)(=O)c1ccccc1`, for which the IC50 in data set [1] and in data set [3] was above 100000 nM throughout.
`O=S(=O)(Nc1ccncc1Oc1cc(Cl)cc(Cl)c1)C(F)(F)F`: the IC50 in [1] and in data set [3] was above 100000 nM throughout.
`CCCS(=O)(=O)Nc1ccncc1Oc1ccc(Cl)cc1`: the figures for the IC50 in data set [1] and in data set [3] were 9690 nM and 2300 nM, respectively. In addition, the Ratio IC50 in the data set listed under Homo sapiens was found to be 0.24.
Regarding `O=S(=O)(Nc1ccncc1Oc1cccc(Cl)c1)C(F)(F)F`, the IC50 in [1] was above 100000 nM; in data set [3], 2270 nM.
Take `CCS(=O)(=O)Nc1ccncc1Oc1ccccc1`: the IC50 is 14100 nM in data set [1] and 5340 nM in data set [3]. Further, the Ratio IC50 in the data set listed under Homo sapiens came out at 0.38.
In the case of `O=S(=O)(Nc1ccncc1Oc1ccc(Br)cc1)C(F)(F)F`, the IC50 worked out at 13800 nM in [1] and 240 nM in [3]. Also, at 3 mg/kg the inhibition in vivo in the data set with Rattus norvegicus [6] was 5%. Further, the Ratio IC50 in the data set filed under Homo sapiens was 0.02. This compound returned an inhibition in vivo at 30 mg/kg in the data set with Rattus norvegicus [8] of 36.7%. Moreover, the inhibition in vivo at 10 mg/kg in the data set with Rattus norvegicus [7] was 8.33%.
With `COc1ccc(Oc2cnccc2NS(=O)(=O)C(F)(F)F)cc1`, the IC50 in data set [1] amounted to 440 nM; in data set [3] it was 260 nM. Also, the Ratio IC50 in the data set filed under Homo sapiens is 0.59.
In the case of `CS(=O)(=O)Nc1ccncc1Oc1ccccc1Cl`, the IC50 is 130 nM in data set [1] and 1030 nM in [3]. The compound also came in with an inhibition in vivo at 3 mg/kg with Rattus norvegicus [6] of 9.47%. Moreover, the Ratio IC50 in the data set listed under Homo sapiens worked out at 7.92. This compound gave an inhibition in vivo at 30 mg/kg in the data set on Rattus norvegicus [8] of 62.8%. For the same compound, the inhibition in vivo at 10 mg/kg in the data set on Rattus norvegicus [7] was determined as 37.5%.
With `CS(=O)(=O)Nc1ccncc1Oc1cccc(Cl)c1`, the figures for the IC50 in data set [1] and in data set [3] were 1990 nM and 10900 nM, respectively. In addition, the values for the pKa in data set [2] and in [4] were below 4 and 7.74, respectively. The outcome with Rattus norvegicus [5] was Active. The same compound returned an inhibition in vivo at 3 mg/kg in the data set with Rattus norvegicus [6] of 10.9%. Moreover, the Ratio IC50 in the data set listed under Homo sapiens worked out at 5.45. In the data set on Rattus norvegicus [7], this compound yielded an inhibition in vivo at 10 mg/kg of 21%.
Consider `CS(=O)(=O)Nc1ccncc1Sc1ccccc1`, for which the IC50 worked out at 1190 nM in [1] and 3620 nM in data set [3]. In the data set on Rattus norvegicus [5], the outcome was Active. The compound further came in with an inhibition in vivo at 3 mg/kg in the data set with Rattus norvegicus [6] of 7.44%. Moreover, in the data set filed under Homo sapiens, the Ratio IC50 worked out at 3.05. This compound gave an inhibition in vivo at 10 mg/kg in the data set on Rattus norvegicus [7] of 40.7%.
For `O=S(=O)(Nc1ccncc1[S+]([O-])c1ccccc1)C(F)(F)F` (stereo not drawn), the IC50 is above 100000 nM in data set [1] and 25600 nM in data set [3]. The pKa is below 1 in [2] and 5.69 in [4].
On to `O=S(=O)(Nc1ccncc1Nc1ccccc1)C(F)(F)F`, for which the IC50 in [1] was determined as 90 nM; in [3], 180 nM. The compound also registered an inhibition in vivo at 3 mg/kg in the data set on Rattus norvegicus [6] of 22.7%. For the same compound, the Ratio IC50 in the data set filed under Homo sapiens amounted to 2.03. Also, in the data set with Rattus norvegicus [8], 30 mg/kg produced 44% inhibition in vivo. In the data set on Rattus norvegicus [7], this compound came in with an inhibition in vivo at 10 mg/kg of 34.5%.
Regarding `CS(=O)(=O)Nc1ccncc1Oc1cc(Cl)cc(Cl)c1`, the IC50 in data set [1] and in data set [3] was above 100000 nM throughout. In addition, in the data set with Rattus norvegicus [6], testing at 3 mg/kg gave an inhibition in vivo of 18%. The compound also registered an inhibition in vivo at 30 mg/kg with Rattus norvegicus [8] of 21.3%. The compound also had an inhibition in vivo at 10 mg/kg with Rattus norvegicus [7] of 18%.
In the case of `CCCS(=O)(=O)Nc1ccncc1Oc1ccccc1`, the IC50 in data set [1] is above 100000 nM; in [3] it was 18400 nM.
As to `CCS(=O)(=O)Nc1ccncc1Oc1ccc(Cl)cc1`, the concentration for half-maximal inhibition (IC50) came out at 3280 nM in data set [1] and 2440 nM in data set [3]. Moreover, the pKa was below 4 in data set [2] and 7.98 in [4]. The Ratio IC50 in the data set filed under Homo sapiens worked out at 0.75.
As for `CS(=O)(=O)Nc1ccncc1Oc1ccccc1`, the IC50 was above 100000 nM in [1] and 410 nM in [3]. The pKa in data set [2] worked out at 2.98; in [4] it was 8.13. In the data set on Rattus norvegicus [5], the result was Active.
In the data set with Rattus norvegicus [6], `CS(=O)(=O)Nc1ccc([N+](=O)[O-])cc1Oc1ccccc1` [NIMESULIDE] had an inhibition in vivo at 3 mg/kg of 23.7%. In the data set with Rattus norvegicus [8], this compound returned an inhibition in vivo at 30 mg/kg of 44.3%. The compound also had an inhibition in vivo at 10 mg/kg with Rattus norvegicus [7] of 40.2%.
For the compound `COc1ccc(Oc2cnccc2NS(C)(=O)=O)cc1`, the IC50 in [1] stood at 2360 nM; in data set [3], 1810 nM. In addition, in the data set filed under Homo sapiens, the Ratio IC50 is 0.76.
As to `O=S(=O)(Nc1ccncc1Oc1ccccc1)C(F)(F)F`, the figures for the pKa in data set [2] and in data set [4] were below 1 and 6.81, respectively. This compound also came in with an inhibition in vivo at 3 mg/kg in the data set on Rattus norvegicus [6] of 10.9%. This compound also showed an inhibition in vivo at 30 mg/kg with Rattus norvegicus [8] of 46.4%. Moreover, 10 mg/kg produced 26% inhibition in vivo in the data set with Rattus norvegicus [7].
Take `O=S(=O)(c1ccccc1)c1cnccc1NS(=O)(=O)C(F)(F)F`: the concentration for half-maximal inhibition (IC50) in data set [1] and in data set [3] was above 100000 nM in each case. Further, the pKa in data set [2] was below 1; in data set [4], 5.3.
As for `CS(=O)(=O)Nc1ccncc1Oc1ccc(Cl)cc1Cl`, the IC50 in data set [1] is 120 nM; in data set [3], 620 nM. For the same compound, the pKa is below 4 in data set [2] and 7.81 in data set [4]. In the data set with Rattus norvegicus [6], this compound returned an inhibition in vivo at 3 mg/kg of 20.9%. The Ratio IC50 in the data set filed under Homo sapiens amounted to 5.15. The inhibition in vivo at 30 mg/kg in the data set with Rattus norvegicus [8] is 32.7%. The compound further had an inhibition in vivo at 10 mg/kg in the data set with Rattus norvegicus [7] of 15.8%.
